Data reported in PMC9868102 (Cell chemical biology, 2023).
“Also recorded” adds a separate entry of the source.

Experiments:
[1] = tested on: 9022 cells (HLA-DQ2 homozygous B-cell line); assay: Cell surface presentation by HLA-DQ2 expressing 9022 B cells; assay type: cell-based, human; details: 100 nM TG2; 150 cells from 2-4 frames of 3-6 replicates
Procedure, shortened: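 EBV-immortalised HLA-DQ2-homozygous B cells in RPMI with 10% FBS and 1% PenStrep, pelleted, resuspended and left 20 min at 37 °C to adhere on poly-L-lysine-coated glass. Cy5-33mer, α2M and 100 nM recombinant human TG2 (E. coli, His6) added for 2.5 h. Anti-HLA-DQ2 (1:50) then Alexa 488 secondary, each 20 min on ice, fixed, DAPI, confocal. Cells with surface HLA-DQ2/Cy5 overlay scored; 2-4 frames of 3-6 replicates.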

[2] = tested on: transglutaminase-2 (TG2); assay: Bio-layer interferometry of α2M-TG2 interaction; assay type: binding; details: preliminary efforts
[3] = tested on: NRK cells; assay: Uptake of fluorescent TG2 probes by NRK cells; assay type: cell-based, rat; details: HB230 1 μM
Procedure, shortened: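 NRK cells were grown in DMEM. Media were replaced, and 1 μM probe was co-incubated for 90 min with α2M at varied levels (some Alexa 555 NHS-labelled), plus TRX as specified. Cells were washed in HBSS, fixed in 2% PFA, DAPI-stained and imaged by confocal microscopy. Puncta were counted with a circularity cutoff of 0.3 and a minimum size threshold, then normalized to cell number by DAPI.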

[4] = tested on: LRP-1 knock-out MEFs; assay: Internalization of HB230 and α2M by LRP-1 knock-out MEFs; assay type: cell-based, mouse; details: α2M 100 μg/mL, HB230 10 μM, exogenous TRX and betamethasone
[5] = biological target: T1, TG2 derivative harboring the N-terminal and catalytic domains but lacking both β-barrel domains (Homo sapiens, UniProt P21980); assay: Kinetics of truncated TG2 lacking both β-barrel domains; assay type: biochemical; details: TG2 derivative lacking both β-barrel domains
T1 sequence (P21980 1-460): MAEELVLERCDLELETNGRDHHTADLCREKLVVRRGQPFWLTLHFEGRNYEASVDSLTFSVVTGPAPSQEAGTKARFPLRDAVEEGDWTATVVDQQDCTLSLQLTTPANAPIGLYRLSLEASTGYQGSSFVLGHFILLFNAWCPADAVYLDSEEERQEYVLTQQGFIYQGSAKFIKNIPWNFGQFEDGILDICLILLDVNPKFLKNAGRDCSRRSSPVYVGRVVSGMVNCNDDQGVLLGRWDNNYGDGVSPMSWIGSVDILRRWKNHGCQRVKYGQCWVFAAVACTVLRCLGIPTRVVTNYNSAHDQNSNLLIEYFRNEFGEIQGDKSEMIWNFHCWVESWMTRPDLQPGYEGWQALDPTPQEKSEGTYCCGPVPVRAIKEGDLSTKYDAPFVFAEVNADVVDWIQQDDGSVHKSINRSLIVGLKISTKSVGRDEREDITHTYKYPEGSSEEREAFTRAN
Procedure, shortened: (§1)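 Truncated human TG2 constructs with N-terminal His tags (residues 1-586 lacking β2; residues 1-460 lacking β1 and β2) were expressed in Rosetta2 E. coli and purified by Ni, anion exchange and SEC. The assay was GDH-coupled: 200 mM MOPS pH 7.2, 5 mM CaCl2, 10 mM α-ketoglutarate, 18 U/mL GDH, 0.5 mM NADH and Ac-PQLPF-NH2. Reduced enzyme was at 1 μM final, ± Expi293F-expressed human α2M. NADH loss was read at 340 nm for 60 min at 25 °C. Rates came from linear slopes; triplicate.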

[6] = biological target: T2, human TG2 (Homo sapiens, UniProt P21980); assay: TG2 steady-state kinetics of substrates, wild-type TG2 ± α2M and vs pH; assay type: biochemical; details: kcat of AC-PQLPF-NH2
T2 sequence (P21980 1-687): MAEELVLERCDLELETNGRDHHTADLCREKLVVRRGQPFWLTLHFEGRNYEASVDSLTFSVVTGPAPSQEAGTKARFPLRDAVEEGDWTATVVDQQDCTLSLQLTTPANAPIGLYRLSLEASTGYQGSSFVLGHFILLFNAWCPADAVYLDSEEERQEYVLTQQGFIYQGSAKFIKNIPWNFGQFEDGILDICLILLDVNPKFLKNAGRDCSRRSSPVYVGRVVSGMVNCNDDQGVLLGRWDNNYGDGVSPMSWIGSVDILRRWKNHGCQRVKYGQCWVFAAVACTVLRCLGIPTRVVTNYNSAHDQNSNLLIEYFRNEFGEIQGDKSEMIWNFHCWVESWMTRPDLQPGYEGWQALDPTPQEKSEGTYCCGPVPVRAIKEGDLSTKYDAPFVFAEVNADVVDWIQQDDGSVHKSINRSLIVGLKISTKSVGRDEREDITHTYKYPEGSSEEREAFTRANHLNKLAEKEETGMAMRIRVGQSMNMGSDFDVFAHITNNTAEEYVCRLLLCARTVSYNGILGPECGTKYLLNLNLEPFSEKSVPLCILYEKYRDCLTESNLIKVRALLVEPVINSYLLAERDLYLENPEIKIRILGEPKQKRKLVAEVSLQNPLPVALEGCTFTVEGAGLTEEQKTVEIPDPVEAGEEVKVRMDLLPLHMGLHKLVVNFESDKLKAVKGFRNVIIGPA
Procedure, shortened: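 His6-tagged human TG2 from E. coli BL21(DE3) was purified by Ni-NTA and anion exchange, reduced, and desalted into PBS. It was assayed at 1 μM final, ± recombinant human α2M (Expi293F-expressed), with GDH/α-ketoglutarate/NADH coupling in 200 mM MOPS pH 7.2 with 5 mM CaCl2. Substrate was Ac-PQLPF-NH2 unless otherwise specified. Absorbance at 340 nm was followed for 60 min at 25 °C. Steady-state rates came from linear progress-curve slopes; triplicate.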

[7] = biological target: T3, TG2 derivative lacking the C-terminal β-barrel domain (Homo sapiens, UniProt P21980); assay: Kinetics of truncated TG2 lacking the C-terminal β-barrel domain; assay type: biochemical; details: TG2 derivatives lacking the C-terminal β-barrel domain
T3 sequence (P21980 1-586): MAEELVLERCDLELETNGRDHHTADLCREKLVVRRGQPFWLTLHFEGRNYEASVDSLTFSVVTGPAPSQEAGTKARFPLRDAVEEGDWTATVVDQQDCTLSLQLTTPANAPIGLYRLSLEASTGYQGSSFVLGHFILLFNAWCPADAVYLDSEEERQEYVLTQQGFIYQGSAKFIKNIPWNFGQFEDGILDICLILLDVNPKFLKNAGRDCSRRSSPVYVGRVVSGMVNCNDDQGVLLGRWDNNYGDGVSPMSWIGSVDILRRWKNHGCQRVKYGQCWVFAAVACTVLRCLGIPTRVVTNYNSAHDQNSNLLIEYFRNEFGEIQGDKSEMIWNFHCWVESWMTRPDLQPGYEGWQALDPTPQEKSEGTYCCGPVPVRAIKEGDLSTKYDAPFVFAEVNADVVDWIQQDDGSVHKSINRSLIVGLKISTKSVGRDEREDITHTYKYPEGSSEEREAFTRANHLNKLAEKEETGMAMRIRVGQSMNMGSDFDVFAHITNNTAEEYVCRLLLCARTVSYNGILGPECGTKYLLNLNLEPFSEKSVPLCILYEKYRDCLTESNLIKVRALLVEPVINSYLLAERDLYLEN
Procedure, shortened: as §1

[8] = tested on: wild-type MEFs; assay: Internalization of HB230 and α2M by wild-type MEFs; assay type: cell-based, mouse; details: α2M 100 μg/mL, HB230 10 μM, exogenous TRX and betamethasone

- detection of α2M-TG2 interaction [2]: unsuccessful
- inhibition of truncated TG2 by α2M [5]: Inhibition was abolished
- inhibition of truncated TG2 by α2M [7]: Inhibition was abolished
Substance: α2M: ~800 kDa homotetrameric pan-protease inhibitor
- effect of α2M on cell surface 33mer [1]: enhanced upon addition of exogenous α2M; also recorded: the number of cells displaying gluten peptides on their surface increases
- α2M concentration up to which HB230 uptake increases (saturation) ([3]; 90 min): ~ 100 μg/mL
- effect of α2M on HB230 uptake ([3]; α2M supplementation): strong dose-dependent increase in uptake of HB230; also recorded: predominantly appeared to affect the size and number of the larger puncta
- internalization by LRP-1 knock-out MEFs [4]: markedly reduced uptake
- inhibition of TG2 by α2M, mechanism [6]: non-competitive inhibition mechanism of TG2 by α2M
- internalization by wild-type MEFs [8]: readily internalize
